Test results from ChEMBL document CHEMBL1145056, “Structure-activity relationships of novel cyclic alpha-MSH/beta-MSH hybrid analogues that lead to potent and selective ligands for the human MC3R and human MC5R” (J Med Chem, 2003).
Positions of bridges follow the written chain, without caps; N, C: chain ends. Non-standard residues stand in square brackets, D forms with d. Residues, ends and D or L forms follow the SMILES beside them. d2Nal = N[C@H](Cc1ccc2ccccc2c1)C(=O)O

Columns and labels:
Melanocortin receptor 4 [1] = target: T1, Melanocortin receptor 4 (Homo sapiens, UniProt P32245); experiment: Inhibition of human melanocortin 4 receptor
Melanocortin receptor 4 [2] = target: T1, Melanocortin receptor 4; experiment: (§1) Effective concentration of peptide at 50% maximal cAMP generation; assay type: functional
Melanocortin receptor 5 [3] = target: T2, Melanocortin receptor 5 (Homo sapiens, UniProt P33032); experiment: Inhibition of human melanocortin 5 receptor
Melanocortin receptor 3 [4] = target: T3, Melanocortin receptor 3 (Homo sapiens, UniProt P41968); experiment: as §1; assay type: functional
How it was run: (§2)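 Receptor-transfected human MCR HEK293 cells were seeded at 50 000 cells/well 48 h before the assay. The reaction was stopped with ice-cold Tris/EDTA, and lysates were boiled 15 min. cAMP was measured by competitive binding kit.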

Melanocortin receptor 5 [5] = target: T2, Melanocortin receptor 5; experiment: as §1; assay type: functional; how it was run: as §2
Melanocortin receptor 3 [6] = target: T3, Melanocortin receptor 3; experiment: Inhibition of human Melanocortin 3 receptor
Melanocortin receptor 5 [7] = target: T2, Melanocortin receptor 5; experiment: (§3) Effective concentration of peptide at 50% maximal cAMP generation (10e-10 to 10e-4 M); assay type: functional
How it was run: as §2, with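 “assay. Cells were preincubated in EBSS with 0.5 mM IBMX for 1 min at 37 °C, then exposed to peptide (10^-10 to 10^-4 M) for 3 min at 37 °C.” for “assay.”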

Melanocortin receptor 4 [8] = target: T1, Melanocortin receptor 4; experiment: as §3; assay type: functional
How it was run: as §2, with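 “assay. Cells were preincubated in EBSS with 0.5 mM IBMX for 1 min at 37 °C, then exposed to peptide (10^-10 to 10^-4 M) for 3 min at 37 °C.” for “assay.”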

Melanocortin receptor 5 [9] = target: T2, Melanocortin receptor 5; experiment: Inhibitory activity against human melanocortin receptor human Melanocortin 5 receptor was determined
How it was run: (§4)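 Whole-cell competition binding in HEK293 cells stably transfected with human MCRs (CMVneo vector), 50 000 cells/well seeded 48 h before. Binding buffer: MEM, 25 mM HEPES pH 7.4, 0.2% BSA, 1,10-phenanthroline, leupeptin, bacitracin. Cells were incubated with unlabeled peptide (10^-10 to 10^-4 M) and 0.1386 nM [125I-Tyr2]-[Nle4,D-Phe7]α-MSH for 40 min at 37 °C, then washed, lysed (NaOH/Triton X-100) and gamma-counted.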

Melanocortin receptor 4 [10] = target: T1, Melanocortin receptor 4; experiment: Inhibitory activity against human melanocortin receptor human Melanocortin 4 receptor was determined; how it was run: as §4
Melanocortin receptor 3 [11] = target: T3, Melanocortin receptor 3; experiment: Inhibitory activity against human Melanocortin 3 receptor was determined; how it was run: as §4

T1 sequence (P32245 whole entry): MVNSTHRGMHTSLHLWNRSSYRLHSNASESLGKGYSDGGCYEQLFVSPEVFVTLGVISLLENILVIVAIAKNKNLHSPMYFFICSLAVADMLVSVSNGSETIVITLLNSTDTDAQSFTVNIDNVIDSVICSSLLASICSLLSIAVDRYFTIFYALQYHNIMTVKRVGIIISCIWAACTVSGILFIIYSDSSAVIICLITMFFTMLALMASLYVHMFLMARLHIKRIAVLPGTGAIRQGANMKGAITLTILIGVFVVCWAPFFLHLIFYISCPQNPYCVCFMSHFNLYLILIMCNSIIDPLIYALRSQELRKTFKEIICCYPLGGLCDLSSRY
T2 sequence (P33032 whole entry): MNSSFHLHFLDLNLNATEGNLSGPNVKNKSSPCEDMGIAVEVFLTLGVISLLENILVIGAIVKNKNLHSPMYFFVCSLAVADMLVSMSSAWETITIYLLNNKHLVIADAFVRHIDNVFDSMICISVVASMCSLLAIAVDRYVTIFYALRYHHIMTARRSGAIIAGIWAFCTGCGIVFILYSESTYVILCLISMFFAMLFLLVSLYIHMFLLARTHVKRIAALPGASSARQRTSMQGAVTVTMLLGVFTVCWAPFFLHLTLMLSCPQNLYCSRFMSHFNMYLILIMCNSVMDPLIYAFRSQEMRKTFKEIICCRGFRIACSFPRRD
T3 sequence (P41968 whole entry): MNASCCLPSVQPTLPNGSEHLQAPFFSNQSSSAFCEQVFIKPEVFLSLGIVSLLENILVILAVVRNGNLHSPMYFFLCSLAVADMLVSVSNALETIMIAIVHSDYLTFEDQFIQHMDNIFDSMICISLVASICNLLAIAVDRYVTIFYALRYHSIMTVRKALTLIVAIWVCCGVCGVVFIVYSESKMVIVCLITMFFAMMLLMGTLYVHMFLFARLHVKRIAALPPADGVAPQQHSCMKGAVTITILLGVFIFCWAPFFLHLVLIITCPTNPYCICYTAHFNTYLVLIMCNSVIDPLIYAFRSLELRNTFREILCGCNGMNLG

Row | Structure (SMILES) | IC50 (Melanocortin receptor 4 [1]) | EC50 (Melanocortin receptor 4 [2]) | IC50 (Melanocortin receptor 5 [3]) | EC50 (Melanocortin receptor 3 [4]) | EC50 (Melanocortin receptor 5 [5]) | IC50 (Melanocortin receptor 3 [6]) | EC50 (Melanocortin receptor 5 [7]) | EC50 (Melanocortin receptor 4 [8]) | Ki (Melanocortin receptor 5 [9]) | Ki (Melanocortin receptor 4 [10]) | Ki (Melanocortin receptor 3 [11])
1 | CC(=O)N[C@H]1CSSC[C@@H](C(=O)N2CCC[C@H]2C(=O)N2CCC[C@H]2C(=O)N[C@@H](CCCCN)C(=O)N[C@@H](CC(=O)O)C(N)=O)NC(=O)[C@H](Cc2c[nH]c3ccccc23)NC(=O)[C@H](CCCN=C(N)N)NC(=O)[C@@H](Cc2ccc3ccccc3c2)NC(=O)[C@H](Cc2c[nH]cn2)NC(=O)[C@H](CCC(=O)O)NC1=O | 0.0034 µM | 0.0061 µM | 0.18 µM | > 10 µM | 0.19 µM | 0.13 µM |  |  |  |  | 
2 | CC(=O)N[C@H]1CSSC[C@H](C(=O)N2CCC[C@H]2C(=O)N2CCC[C@H]2C(=O)N[C@@H](CCCCN)C(=O)N[C@@H](CC(=O)O)C(N)=O)NC(=O)[C@H](Cc2c[nH]c3ccccc23)NC(=O)[C@H](CCCNC(=N)N)NC(=O)[C@@H](Cc2ccccc2)NC(=O)[C@H](Cc2c[nH]cn2)NC(=O)[C@H](CCC(=O)O)NC1=O | > 10 µM | > 10 µM | 0.01 µM | > 10 µM | > 10 µM | 5.6 µM |  |  |  |  | 
3 | CC(=O)N[C@@H]1CSSC[C@@H](C(=O)N2CCC[C@H]2C(=O)N2CCC[C@H]2C(=O)N[C@@H](CCCCN)C(=O)N[C@@H](CC(=O)O)C(N)=O)NC(=O)[C@H](Cc2c[nH]c3ccccc23)NC(=O)[C@H](CCCN=C(N)N)NC(=O)[C@@H](Cc2ccc3ccccc3c2)NC(=O)[C@H](Cc2c[nH]cn2)NC(=O)[C@H](CCC(=O)O)NC1=O | 3.7 µM | > 10 µM | 26 µM | > 10 µM |  | 0.2 µM | 0.88 µM |  |  |  | 
4 | CC(=O)N[C@@H]1CSSC[C@@H](C(=O)N2CCC[C@H]2C(=O)N2CCC[C@H]2C(=O)N[C@@H](CCCCN)C(=O)N[C@@H](CC(=O)O)C(N)=O)NC(=O)[C@H](Cc2c[nH]c3ccccc23)NC(=O)[C@H](CCCNC(=N)N)NC(=O)[C@@H](Cc2ccccc2)NC(=O)[C@H](Cc2c[nH]cn2)NC(=O)[C@H](CCC(=O)O)NC1=O | 37 µM | > 10 µM | 0.073 µM | > 10 µM | > 10 µM | 0.62 µM |  |  |  |  | 
5 | CC(=O)N[C@@H]1C(=O)N[C@@H](CCC(=O)O)C(=O)N[C@@H](Cc2c[nH]cn2)C(=O)N[C@H](Cc2ccc3ccccc3c2)C(=O)N[C@@H](CCCN=C(N)N)C(=O)N[C@@H](Cc2c[nH]c3ccccc23)C(=O)N[C@H](C(=O)N2CCC[C@H]2C(=O)N2CCC[C@H]2C(=O)N[C@@H](CCCCN)C(=O)N[C@@H](CC(=O)O)C(N)=O)CSSC1(C)C | 0.75 µM | > 10 µM | 0.094 µM | > 10 µM | > 10 µM | 0.003 µM |  |  |  |  | 
6 | CC(=O)N[C@H]1CC(=O)NCCCC[C@@H](C(=O)N2CCC[C@H]2C(=O)N2CCC[C@H]2C(=O)N[C@@H](CCCCN)C(=O)N[C@@H](CC(=O)O)C(N)=O)NC(=O)[C@H](Cc2c[nH]c3ccccc23)NC(=O)[C@H](CCCNC(=N)N)NC(=O)[C@@H](Cc2ccccc2)NC(=O)[C@H](Cc2c[nH]cn2)NC(=O)[C@H](CCC(=O)O)NC1=O | > 10 µM | > 10 µM | > 10 µM | > 10 µM | > 10 µM | > 1 µM |  |  |  |  | 
7 | CC(=O)N[C@H]1CSSC[C@H](C(=O)N2CCC[C@H]2C(=O)N2CCC[C@H]2C(=O)N[C@@H](CCCCN)C(=O)N[C@@H](CC(=O)O)C(N)=O)NC(=O)[C@H](Cc2c[nH]c3ccccc23)NC(=O)[C@H](CCCN=C(N)N)NC(=O)[C@@H](Cc2ccc3ccccc3c2)NC(=O)[C@H](Cc2c[nH]cn2)NC(=O)[C@H](CCC(=O)O)NC1=O | 40 µM | > 10 µM | 15 µM | > 10 µM | > 10 µM | 2.9 µM |  |  |  |  | 
8 | CC(=O)N[C@@H]1C(=O)N[C@@H](CCC(=O)O)C(=O)N[C@@H](Cc2c[nH]cn2)C(=O)N[C@H](Cc2ccccc2)C(=O)N[C@@H](CCCN=C(N)N)C(=O)N[C@@H](Cc2c[nH]c3ccccc23)C(=O)N[C@H](C(=O)N2CCC[C@H]2C(=O)N2CCC[C@H]2C(=O)N[C@@H](CCCCN)C(=O)N[C@@H](CC(=O)O)C(N)=O)CSSC1(C)C | 1.1 µM | 0.0063 µM | 27 µM | 0.0028 µM | > 10 µM | 0.43 µM |  |  |  |  | 

Now from value to molecule:

Row | IC50 (Melanocortin receptor 4 [1]) | EC50 (Melanocortin receptor 4 [2]) | IC50 (Melanocortin receptor 5 [3]) | EC50 (Melanocortin receptor 3 [4]) | EC50 (Melanocortin receptor 5 [5]) | IC50 (Melanocortin receptor 3 [6]) | EC50 (Melanocortin receptor 5 [7]) | EC50 (Melanocortin receptor 4 [8]) | Ki (Melanocortin receptor 5 [9]) | Ki (Melanocortin receptor 4 [10]) | Ki (Melanocortin receptor 3 [11]) | Structure (SMILES)
9 | 17 µM |  | 97 µM | > 10 µM | > 10 µM | 0.031 µM |  | > 10 µM |  |  |  | CC(=O)N[C@H]1CSSC[C@@H](C(=O)N2CCC[C@H]2C(=O)N2CCC[C@H]2C(=O)N[C@@H](CCCCN)C(=O)N[C@@H](CC(=O)O)C(N)=O)NC(=O)[C@H](Cc2c[nH]c3ccccc23)NC(=O)[C@H](CCCNC(=N)N)NC(=O)[C@@H](Cc2ccc3ccccc3c2)NC(=O)[C@@H]2CCCN2C(=O)[C@H](CCC(=O)O)NC1=O
10 | 3.3 µM | > 10 µM | 0.2 µM | 0.401 µM |  | > 1 µM | 0.38 µM |  |  |  |  | CC(=O)N[C@H]1CSSC[C@@H](C(=O)N2CCC[C@H]2C(=O)N2CCC[C@H]2C(=O)N[C@@H](CCCCN)C(=O)N[C@@H](CC(=O)O)C(N)=O)NC(=O)[C@H](Cc2c[nH]c3ccccc23)NC(=O)[C@H](CCCNC(=N)N)NC(=O)[C@@H](Cc2ccccc2)NC(=O)[C@@H]2CCCN2C(=O)[C@H](CCC(=O)O)NC1=O
11 |  |  |  |  |  |  |  |  | 0.694 µM | 0.0031 µM | 0.054 µM | CC(=O)N[C@H]1CSSC[C@@H](C(=O)N2CCC[C@H]2C(=O)N2CCC[C@H]2C(=O)N[C@@H](CCCCN)C(=O)N[C@@H](CC(=O)O)C(N)=O)NC(=O)CNC(=O)[C@H](Cc2c[nH]c3ccccc23)NC(=O)[C@H](CCCNC(=N)N)NC(=O)[C@@H](Cc2ccc3ccccc3c2)NC(=O)[C@H](Cc2c[nH]cn2)NC(=O)[C@H](CCC(=O)O)NC1=O (Ac-CEH[d2Nal]RWGCPPKD-NH2; disulfide 1-8)
